According to ChEMBL document CHEMBL2390921, “A novel benzazepinone sodium channel blocker with oral efficacy in a rat model of neuropathic pain” (Bioorg Med Chem Lett, 2013):

Key:
Rattus norvegicus [1] = experiment: Analgesic activity in po dosed rat spinal nerve ligation neuropathic pain model assessed as reversal of allodynia measured after 4 hrs; assay type: functional, organism-based
Procedure, shortened: (§1)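 Rat spinal nerve ligation model. Seven days after surgery, rats received a single oral dose (3, 10 or 30 mg/kg) of test agent or vehicle. Tactile allodynia was scored at 2, 4, 8 and 24 h post-dose with calibrated von Frey filaments using an up-down paradigm. Threshold is the force giving a 50% withdrawal rate. %MPE = (post-compound − post-SNL)/(pre-SNL − post-SNL) × 100, where 100% is full reversal.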

Rattus norvegicus [2] = experiment: Analgesic activity in po dosed rat spinal nerve ligation neuropathic pain model assessed as reversal of allodynia measured at 2 to 4 hrs; assay type: functional; procedure, shortened: as §1
Rattus norvegicus [3] = experiment: Analgesic activity in rat spinal nerve ligation neuropathic pain model assessed as reversal of allodynia at 10 mg/kg, po measured at 24 hrs relative to control; assay type: functional; procedure, shortened: as §1
Rattus norvegicus [4] = experiment: Analgesic activity in rat spinal nerve ligation neuropathic pain model assessed as reversal of allodynia at 10 mg/kg, po measured at 8 hrs relative to control; assay type: functional; procedure, shortened: as §1
Rattus norvegicus [5] = experiment: Analgesic activity in rat spinal nerve ligation neuropathic pain model assessed as reversal of allodynia at 3 mg/kg, po measured at 8 hrs relative to control; assay type: functional; procedure, shortened: as §1
Rattus norvegicus [6] = experiment: Analgesic activity in rat spinal nerve ligation neuropathic pain model assessed as reversal of allodynia at 10 mg/kg, po measured at 4 hrs relative to control; assay type: functional; procedure, shortened: as §1
Rattus norvegicus [7] = experiment: Analgesic activity in rat spinal nerve ligation neuropathic pain model assessed as reversal of allodynia at 3 mg/kg, po measured at 4 hrs relative to control; assay type: functional; procedure, shortened: as §1
Rattus norvegicus [8] = experiment: Analgesic activity in rat spinal nerve ligation neuropathic pain model assessed as reversal of allodynia at 3 mg/kg, po measured at 2 hrs relative to control; assay type: functional; procedure, shortened: as §1
[9] = biological target: Mu-type opioid receptor (Homo sapiens) (UniProt P35372); experiment: Binding affinity to mu opioid receptor (unknown origin) at 25 uM relative to control
Sequence of Mu-type opioid receptor (Homo sapiens) (P35372 whole entry): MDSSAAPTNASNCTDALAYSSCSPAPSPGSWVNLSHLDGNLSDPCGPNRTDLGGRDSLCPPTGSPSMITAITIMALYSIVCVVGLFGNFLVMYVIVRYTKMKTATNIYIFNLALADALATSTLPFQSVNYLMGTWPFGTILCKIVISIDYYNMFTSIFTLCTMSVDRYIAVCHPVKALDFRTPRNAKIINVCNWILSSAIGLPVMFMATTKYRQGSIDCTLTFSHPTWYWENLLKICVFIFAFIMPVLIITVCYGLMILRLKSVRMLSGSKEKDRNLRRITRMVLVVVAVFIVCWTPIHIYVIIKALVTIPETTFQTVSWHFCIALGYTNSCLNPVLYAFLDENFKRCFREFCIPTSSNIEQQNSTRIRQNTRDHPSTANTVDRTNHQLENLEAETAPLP

[10] = biological target: Kappa-type opioid receptor (Homo sapiens) (UniProt P41145); experiment: Binding affinity to kappa opioid receptor (unknown origin) at 25 uM relative to control
Sequence of Kappa-type opioid receptor (Homo sapiens) (P41145 whole entry): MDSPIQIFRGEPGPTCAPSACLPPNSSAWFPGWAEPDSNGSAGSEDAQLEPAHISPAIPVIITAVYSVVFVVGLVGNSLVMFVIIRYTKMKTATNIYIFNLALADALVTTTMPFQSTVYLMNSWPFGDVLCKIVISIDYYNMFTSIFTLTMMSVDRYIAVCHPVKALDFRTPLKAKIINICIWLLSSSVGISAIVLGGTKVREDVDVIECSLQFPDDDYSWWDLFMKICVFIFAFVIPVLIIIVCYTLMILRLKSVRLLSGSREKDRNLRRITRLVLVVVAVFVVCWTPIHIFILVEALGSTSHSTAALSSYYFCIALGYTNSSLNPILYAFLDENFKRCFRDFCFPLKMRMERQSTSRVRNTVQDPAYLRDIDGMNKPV

[11] = biological target: T1, Sodium channel protein type 5 subunit alpha (Homo sapiens, UniProt Q14524); experiment: Binding affinity to resting state of human NaV1.5 channel by whole-cell patch clamp assay; conditions: read-out: K
T1 sequence (Q14524 whole entry): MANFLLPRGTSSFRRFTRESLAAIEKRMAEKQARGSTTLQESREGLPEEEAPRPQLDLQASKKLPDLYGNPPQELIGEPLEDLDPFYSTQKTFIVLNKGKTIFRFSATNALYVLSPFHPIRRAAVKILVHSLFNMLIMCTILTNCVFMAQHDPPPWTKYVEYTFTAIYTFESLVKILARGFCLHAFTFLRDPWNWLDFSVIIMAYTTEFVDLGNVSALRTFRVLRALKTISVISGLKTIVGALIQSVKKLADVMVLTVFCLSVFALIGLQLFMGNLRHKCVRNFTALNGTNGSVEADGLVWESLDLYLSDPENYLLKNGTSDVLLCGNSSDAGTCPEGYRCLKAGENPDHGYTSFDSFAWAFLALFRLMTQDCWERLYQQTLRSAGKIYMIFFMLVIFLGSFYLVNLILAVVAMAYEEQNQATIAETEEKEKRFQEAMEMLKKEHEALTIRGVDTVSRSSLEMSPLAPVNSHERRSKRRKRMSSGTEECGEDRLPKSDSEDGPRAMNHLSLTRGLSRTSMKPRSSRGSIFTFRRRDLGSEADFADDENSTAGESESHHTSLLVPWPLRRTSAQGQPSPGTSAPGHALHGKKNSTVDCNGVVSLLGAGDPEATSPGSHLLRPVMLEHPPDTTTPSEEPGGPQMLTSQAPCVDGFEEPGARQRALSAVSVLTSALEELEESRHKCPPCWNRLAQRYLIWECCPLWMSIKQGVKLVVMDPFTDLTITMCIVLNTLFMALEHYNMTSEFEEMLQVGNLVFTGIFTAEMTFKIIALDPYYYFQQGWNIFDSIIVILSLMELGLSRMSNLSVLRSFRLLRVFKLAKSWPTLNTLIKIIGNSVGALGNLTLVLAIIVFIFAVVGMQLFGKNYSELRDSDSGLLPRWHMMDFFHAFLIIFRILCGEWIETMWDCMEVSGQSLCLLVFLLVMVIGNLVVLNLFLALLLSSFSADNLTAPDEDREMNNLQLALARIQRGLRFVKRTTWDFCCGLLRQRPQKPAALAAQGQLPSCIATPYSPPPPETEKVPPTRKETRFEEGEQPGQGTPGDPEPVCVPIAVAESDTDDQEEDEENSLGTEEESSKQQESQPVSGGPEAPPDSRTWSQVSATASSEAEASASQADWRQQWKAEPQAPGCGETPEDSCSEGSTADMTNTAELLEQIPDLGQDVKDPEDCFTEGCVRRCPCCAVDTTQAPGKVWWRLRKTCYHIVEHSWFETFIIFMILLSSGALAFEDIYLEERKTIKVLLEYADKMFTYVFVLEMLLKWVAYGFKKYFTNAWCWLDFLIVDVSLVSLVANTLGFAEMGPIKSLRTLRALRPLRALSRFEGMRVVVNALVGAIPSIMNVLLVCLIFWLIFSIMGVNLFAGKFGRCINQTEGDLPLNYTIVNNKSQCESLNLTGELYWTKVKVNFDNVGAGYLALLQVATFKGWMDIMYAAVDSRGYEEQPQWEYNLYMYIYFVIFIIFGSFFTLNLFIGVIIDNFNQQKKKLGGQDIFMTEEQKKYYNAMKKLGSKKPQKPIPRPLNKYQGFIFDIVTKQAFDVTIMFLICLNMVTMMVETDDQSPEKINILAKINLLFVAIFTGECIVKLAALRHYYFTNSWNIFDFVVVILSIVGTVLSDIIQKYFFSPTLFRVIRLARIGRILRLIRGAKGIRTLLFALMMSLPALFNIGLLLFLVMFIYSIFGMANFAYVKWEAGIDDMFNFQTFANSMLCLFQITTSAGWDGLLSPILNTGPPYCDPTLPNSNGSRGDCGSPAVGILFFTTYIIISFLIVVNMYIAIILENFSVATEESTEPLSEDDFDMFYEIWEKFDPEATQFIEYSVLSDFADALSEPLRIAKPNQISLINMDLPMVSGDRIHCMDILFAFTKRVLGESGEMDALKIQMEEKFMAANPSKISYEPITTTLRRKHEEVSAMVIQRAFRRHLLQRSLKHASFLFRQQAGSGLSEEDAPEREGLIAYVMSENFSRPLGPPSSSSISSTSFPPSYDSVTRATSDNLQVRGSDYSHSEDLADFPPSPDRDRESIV

[12] = biological target: T1, Sodium channel protein type 5 subunit alpha; experiment: Binding affinity to inactivated state of human NaV1.5 channel by whole-cell patch clamp assay; conditions: read-out: K
[13] = Half life in Sprague-Dawley rat at 3 mg/kg, po and 1 mg/kg, iv; assay type: ADME, organism-based; conditions: in vivo
Procedure, shortened: (§2)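 Fasted male Sprague–Dawley rats (n = 3 per route) were dosed with 1.5 mg/mL solutions in PEG300/water or DMSO/PEG300/water, either 1.0 mg/kg iv via femoral-vein cannula or 3.0 mg/kg by oral gavage. Blood was sampled at 5 min (iv only), 15 and 30 min, and 1, 2, 4, 6 and 8 h. Plasma levels were measured by LC–MS/MS after acetonitrile protein precipitation.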

[14] = Oral bioavailability in Sprague-Dawley rat at 3 mg/kg; assay type: ADME, organism-based; conditions: in vivo; procedure, shortened: as §2

Activity [9]: < 50%
Activity [10]: < 50%
half-life [13]: 1.9 h
bioavailability [14]: 100%
Compound: O=C(N[C@H](Cc1ccccc1F)C(=O)N[C@@H]1CCc2c(F)c(F)cc(F)c2N(C2CC2)C1=O)C1CC1C(F)(F)F (some centres undefined)
Activity (Rattus norvegicus [1]): Dose-dependent effect
ED50 (Rattus norvegicus [2]): 15 mg/kg
Activity (Rattus norvegicus [3]): 4%
Activity (Rattus norvegicus [4]): 20%
Activity (Rattus norvegicus [5]): 7%
Activity (Rattus norvegicus [6]): 39%
Activity (Rattus norvegicus [7]): 18%
Activity (Rattus norvegicus [8]): 15%
Kd [11]: > 10000 nM
Kd [12]: 2380 nM
